{"source": "ChEMBL document CHEMBL3588837", "about": "“Development and validation of a novel assay to identify radiosensitizers that target nucleophosmin 1” (Bioorg Med Chem, 2015)", "key": {"[1]": {"system": "Nucleophosmin (Homo sapiens), P06748 [T199N]", "sequence (P06748 whole entry T199N)": "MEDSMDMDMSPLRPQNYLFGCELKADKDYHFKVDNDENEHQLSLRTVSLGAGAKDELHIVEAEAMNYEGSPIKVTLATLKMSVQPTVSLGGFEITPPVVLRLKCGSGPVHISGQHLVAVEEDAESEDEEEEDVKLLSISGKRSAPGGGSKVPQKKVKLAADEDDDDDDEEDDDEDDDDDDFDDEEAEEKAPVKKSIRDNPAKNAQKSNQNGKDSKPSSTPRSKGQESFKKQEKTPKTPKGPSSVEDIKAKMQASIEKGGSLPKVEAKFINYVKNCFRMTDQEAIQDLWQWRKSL", "assay": "(§1) Inhibition of phosphorylated NPM1 recruitment to chromatic in 6 Gy irradiated human A549 cells assessed as band intensity ratio of protein solubility measured as extraction of pT199NPM1 pretreated 30 mins and measured after 90 mins of irradiation at 25 uM by Western blot analysis in presence of high NP-40 lysis buffer relative to DMSO control", "type": "cell-based", "method_in_brief": "(§2)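 A549 cells at 70–80% confluency were exposed to compound for 30 min, given 6 Gy from a Cs137 source at 2 Gy/min, and held 90 min at 37°C. Equal protein was run on 10% SDS-PAGE and immunoblotted for pT199 NPM1 and total NPM1. Band intensity ratio = (compound+6 Gy)/(DMSO+6 Gy).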"}, "[2]": {"system": "Nucleophosmin (Homo sapiens), P06748 [T199N]", "assay": "Inhibition of phosphorylated NPM1 recruitment to chromatic in 6 Gy irradiated human A549 cells assessed as increase in protein solubility as extraction of pT199NPM1 pretreated 30 mins and measured after 90 mins of irradiation at 10 uM by Western blot analysis", "type": "cell-based", "method_in_brief": "(§3)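 Drug or DMSO at various concentrations was present on A549 cells for 30 min before, during, and 90 min after 0 or 6 Gy. Nuclear proteins were extracted in 420 mM NaCl high salt buffer and blotted for pT199 NPM1. Buffer-soluble pNPM1 in irradiated cells was quantified relative to non-irradiated cells (±SD, N=3). EC50 was taken from the band intensity plot.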"}, "Nucleophosmin [3]": {"molecular_target": "T1, Nucleophosmin (Homo sapiens, UniProt P06748, T199N)", "T1 sequence (P06748 whole entry T199N)": "as above", "assay": "(§4) Inhibition of phosphorylated NPM1 recruitment to chromatic in 6 Gy irradiated human A549 cells assessed as increase in protein solubility as extraction of pT199NPM1 pretreated 30 mins and measured after 90 mins of irradiation by Western blot analysis", "type": "cell-based", "method_in_brief": "as §3"}, "[4]": {"system": "Nucleophosmin (Homo sapiens), P06748 [T199N]", "assay": "Inhibition of phosphorylated NPM1 recruitment to chromatic in 6 Gy irradiated human A549 cells assessed as extraction of pT199NPM1 pretreated 30 mins and measured after 90 mins of irradiation at 25 uM by Western blot analysis in presence of high RIPA lysis buffer", "type": "cell-based"}, "[5]": {"system": "Nucleophosmin (Homo sapiens), P06748 [T199N]", "assay": "Inhibition of phosphorylated NPM1 recruitment to chromatic in 6 Gy irradiated human A549 cells assessed as extraction of pT199NPM1 pretreated 30 mins and measured after 90 mins of irradiation at 25 uM by Western blot analysis in presence of high salt lysis buffer", "type": "cell-based", "method_in_brief": "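A549 cells were dosed with 25 μM drug for 30 min, irradiated, and incubated 90 min. Nuclei were isolated on ice, then extracted in high salt buffer (10 mM HEPES pH 7.2, 420 mM NaCl, 1.5 mM MgCl2, 0.5 mM DTT, 25% glycerol). Extracts were immunoblotted for pT199 NPM1 and total NPM1.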"}, "[6]": {"system": "Nucleophosmin (Homo sapiens), P06748 [T199N]", "assay": "Inhibition of phosphorylated NPM1 recruitment to chromatic in 6 Gy irradiated human A549 cells assessed as extraction of pT199NPM1 pretreated 30 mins and measured after 90 mins of irradiation at 25 uM by Western blot analysis in presence of high NP-40 lysis buffer", "type": "cell-based"}, "[7]": {"system": "Nucleophosmin (Homo sapiens), P06748 [T199N]", "assay": "Inhibition of phosphorylated NPM1 recruitment to chromatic in 6 Gy irradiated human IMR90 cells assessed as extraction of pT199NPM1 pretreated 30 mins and measured after 90 mins of irradiation at 25 uM by Western blot analysis relative to DMSO control in presence of high NP-40 lysis buffer", "type": "cell-based", "conditions": "IMR-90", "method_in_brief": "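IMR-90 normal lung fibroblasts, grown in DMEM, received 25 μM drug for 30 min, were irradiated, and were incubated 90 min. Total lysate was prepared with NP-40 lysis buffer and analysed by Western blot for pT199 NPM1.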"}, "[8]": {"system": "Nucleophosmin (Homo sapiens), P06748 [T199N]", "assay": "as §4, with “analysis relative to YTR107 in presence of high NP-40 lysis buffer” for “analysis”", "type": "cell-based"}, "NCI-H460": {"system": "NCI-H460", "assay": "Radiodensitization of 6 Gy irradiated human H460 cells assessed as colony formation pretreated 30 mins followed by irradiated for 90 mins and washed off measured after 10 to 14 days incubation at 5 uM by trypan blue assay", "type": "functional, cell-based", "method_in_brief": "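H460 cells, grown in RPMI-1640, were plated in T25 flasks and exposed to 5 μM drug at 37°C for 30 min. They were then irradiated at various radiation doses and incubated 90 min. Drug was washed off with PBS and fresh medium added. Flasks were kept 10–14 days, and colonies were stained with trypan blue and counted.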"}, "[9]": {"system": "Nucleophosmin (Homo sapiens), P06748 [T199N]", "assay": "as §1, with “2.5” for “25”", "type": "cell-based"}, "Nucleophosmin [10]": {"molecular_target": "T1, Nucleophosmin", "assay": "Inhibition of phosphorylated NPM1 recruitment to chromatic in 6 Gy irradiated human A549 cells assessed as extraction of pT199NPM1 pretreated 30 mins and measured after 90 mins of irradiation by Western blot analysis in presence of high NP-40 lysis buffer", "type": "cell-based"}, "[11]": {"molecular_target": "Nucleophosmin (Homo sapiens) (UniProt P06748)", "sequence (P06748 whole entry)": "as the sequence (P06748 whole entry T199N) above, with N199T counted along it", "assay": "Inhibition of phosphorylated NPM1 recruitment to chromatic in 6 Gy irradiated human A549 cells assessed as increase in solubility of protein pretreated 30 mins and measured after 90 mins of irradiation at 2.5 to 5 uM by Western blot analysis relative to DMSO control in presence of high NP-40 lysis buffer", "type": "cell-based"}, "[12]": {"system": "Nucleophosmin (Homo sapiens), P06748 [T199N]", "assay": "Inhibition of phosphorylated NPM1 recruitment to chromatic in 6 Gy irradiated human A549 cells assessed as extraction of pT199NPM1 pretreated 30 mins and measured after 90 mins of irradiation at 2.5 uM by Western blot analysis relative to DMSO control in presence of high NP-40 lysis buffer", "type": "cell-based", "method_in_brief": "as §2"}, "[13]": {"molecular_target": "Nucleophosmin (Homo sapiens) (UniProt P06748)", "assay": "Inhibition of phosphorylated NPM1 recruitment to chromatic in 6 Gy irradiated human A549 cells assessed as increase in solubility of protein pretreated 30 mins and measured after 90 mins of irradiation at 5 uM by Western blot analysis relative to DMSO control in presence of high NP-40 lysis buffer", "type": "cell-based"}}, "note": "The source made the active and inactive calls. The calls are words filed in the database; no cut-off is given here.", "data": [{"smiles": "COc1cc(Cn2c(C)c(C=C3C(=O)NC(=O)NC3=O)c3ccccc32)cc(OC)c1OC", "values": [{"measurement": "Ratio", "setting": "[1]", "value": 1.16}]}, {"smiles": "Cc1c(C=C2C(=O)NC(=S)NC2=O)c2ccccc2n1Cc1ccccc1C(F)(F)F", "values": [{"measurement": "Ratio", "setting": "[1]", "value": 1.54}]}, {"smiles": "COc1cc(Cn2c(C)c(C=C3C(=O)NC(=S)NC3=O)c3ccccc32)cc(OC)c1", "values": [{"measurement": "Ratio", "setting": "[1]", "value": 1.97}]}, {"smiles": "Cc1c(C=C2C(=O)NC(=S)NC2=O)c2ccccc2n1Cc1ccc(C#N)cc1", "values": [{"measurement": "Ratio", "setting": "[1]", "value": 1.86}]}, {"smiles": "Cc1c(C=C2C(=O)NC(=S)NC2=O)c2ccccc2n1Cc1ccccc1Br", "values": [{"measurement": "Ratio", "setting": "[1]", "value": 1.68}]}, {"smiles": "Cc1c(C=C2C(=O)NC(=O)NC2=O)c2ccccc2n1Cc1ccccc1C(F)(F)F", "values": [{"measurement": "Ratio", "setting": "[1]", "value": 1.16}]}, {"smiles": "Cc1c(C=C2C(=O)NC(=O)NC2=O)c2ccccc2n1Cc1ccccc1", "values": [{"measurement": "Ratio", "setting": "[1]", "value": 1.53}]}, {"smiles": "COc1cc(Cn2c(C)c(C=C3C(=O)NC(=S)NC3=O)c3ccccc32)cc(OC)c1OC", "values": [{"measurement": "Ratio", "setting": "[1]", "value": 1.97}]}, {"smiles": "COC(=O)c1ccc(Cn2c(C)c(C=C3C(=O)NC(=S)NC3=O)c3ccccc32)cc1", "values": [{"measurement": "Ratio", "setting": "[1]", "value": 1.74}]}, {"smiles": "N#Cc1ccc(Cn2cc(C=C3C(=O)NC(=O)NC3=O)c3ccccc32)cc1", "values": [{"measurement": "Ratio", "setting": "[1]", "value": 1.51}, {"measurement": "Activity", "setting": "[2]", "value": "Active"}, {"measurement": "EC50", "setting": "Nucleophosmin [3]", "value": 9.7, "unit": "µM"}, {"measurement": "Activity", "setting": "[4]", "value": "Active"}, {"measurement": "Activity", "setting": "[5]", "value": "Active"}, {"measurement": "Activity", "setting": "[6]", "value": "Active"}, {"measurement": "Activity", "setting": "[7]", "value": "inactive"}]}, {"smiles": "Cc1c(C=C2C(=O)NC(=S)NC2=O)c2ccccc2n1Cc1ccccc1", "values": [{"measurement": "Ratio", "setting": "[1]", "value": 1.96}]}, {"smiles": "Cc1c(C=C2C(=O)NC(=O)NC2=O)c2ccccc2n1Cc1ccc(Br)cc1", "values": [{"measurement": "Ratio", "setting": "[1]", "value": 1.23}]}, {"smiles": "Cc1c(C=C2C(=O)NC(=S)NC2=O)c2ccccc2n1Cc1ccc(Br)cc1", "values": [{"measurement": "fold change (FC)", "setting": "[8]", "value": 4}, {"measurement": "Activity", "setting": "NCI-H460", "value": "Active"}, {"measurement": "Ratio", "setting": "[9]", "value": 1.78}, {"measurement": "EC50", "setting": "Nucleophosmin [10]", "value": 2.5, "unit": "µM"}]}, {"smiles": "COc1ccc(Cn2c(C)c(C=C3C(=O)NC(=S)NC3=O)c3ccccc32)c(OC)c1", "values": [{"measurement": "Ratio", "setting": "[1]", "value": 1.22}]}, {"smiles": "COc1cc(Cn2c(C)c(C=C3C(=O)NC(=O)NC3=O)c3ccccc32)cc(OC)c1", "values": [{"measurement": "Ratio", "setting": "[1]", "value": 1.63}, {"measurement": "Activity", "setting": "[11]", "value": "inactive"}]}, {"smiles": "COC(=O)c1ccc(Cn2c(C)c(C=C3C(=O)NC(=O)NC3=O)c3ccccc32)cc1", "values": [{"measurement": "Ratio", "setting": "[1]", "value": 1.48}]}, {"smiles": "Cc1c(C=C2C(=O)NC(=O)NC2=O)c2ccccc2n1Cc1ccc(C#N)cc1", "values": [{"measurement": "Ratio", "setting": "[1]", "value": 1.58}, {"measurement": "Activity", "setting": "[12]", "value": "inactive"}, {"measurement": "Activity", "setting": "[13]", "value": "Active"}]}, {"smiles": "Cc1c(C=C2C(=O)NC(=O)NC2=O)c2ccccc2n1Cc1ccccc1Br", "values": [{"measurement": "Ratio", "setting": "[1]", "value": 1.05}]}]}
